Experiments:
Settings in all cases: stereoisomer not certain
OR10G2 (Homo sapiens) = biological target: T1, OR10G2 (Homo sapiens) (UniProt Q8NGC3)
T1 sequence (whole entry): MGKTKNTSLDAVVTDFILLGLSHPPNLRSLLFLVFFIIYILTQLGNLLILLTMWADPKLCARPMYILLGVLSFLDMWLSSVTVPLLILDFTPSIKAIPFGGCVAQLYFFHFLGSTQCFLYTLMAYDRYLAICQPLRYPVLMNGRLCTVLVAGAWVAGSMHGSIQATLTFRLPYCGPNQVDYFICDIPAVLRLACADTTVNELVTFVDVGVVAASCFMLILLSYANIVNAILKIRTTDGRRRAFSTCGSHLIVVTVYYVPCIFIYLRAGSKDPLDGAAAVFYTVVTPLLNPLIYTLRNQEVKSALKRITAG
Method in brief: (§1)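 Transient luciferase assays in mammalian cell lines were common, though methods varied by source. The values come from published papers and their supplementary material, with extra details from the original authors when needed. Responsive refers to a measured signal the original authors judged statistically different from baseline, and non-responsive (inactive) to the remainder.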

OR10G3 (Homo sapiens) = biological target: T2, OR10G3 (Homo sapiens) (UniProt Q8NGC4)
T2 sequence (whole entry): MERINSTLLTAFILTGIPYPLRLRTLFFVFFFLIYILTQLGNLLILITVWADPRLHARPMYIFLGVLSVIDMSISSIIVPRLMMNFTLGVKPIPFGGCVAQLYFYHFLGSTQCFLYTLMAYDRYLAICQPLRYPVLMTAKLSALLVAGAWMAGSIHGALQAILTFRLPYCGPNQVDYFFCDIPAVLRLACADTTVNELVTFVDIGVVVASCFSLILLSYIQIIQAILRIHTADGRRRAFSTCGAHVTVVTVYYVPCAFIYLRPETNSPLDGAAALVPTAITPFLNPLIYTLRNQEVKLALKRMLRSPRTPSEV
Method in brief: as §1

OR10G4 (Homo sapiens) = biological target: T3, OR10G4 (Homo sapiens) (UniProt Q8NGN3)
T3 sequence (whole entry): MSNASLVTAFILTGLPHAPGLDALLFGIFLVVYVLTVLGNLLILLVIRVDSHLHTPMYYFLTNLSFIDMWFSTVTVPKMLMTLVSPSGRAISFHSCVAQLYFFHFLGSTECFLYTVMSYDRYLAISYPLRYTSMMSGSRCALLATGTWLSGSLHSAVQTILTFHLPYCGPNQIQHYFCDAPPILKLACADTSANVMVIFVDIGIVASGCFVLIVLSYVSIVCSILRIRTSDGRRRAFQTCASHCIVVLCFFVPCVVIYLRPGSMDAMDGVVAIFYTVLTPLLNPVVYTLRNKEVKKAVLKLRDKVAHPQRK
Method in brief: as §1

OR10G6 (Homo sapiens) = biological target: T4, OR10G6 (Homo sapiens) (UniProt Q8NH81)
T4 sequence (whole entry): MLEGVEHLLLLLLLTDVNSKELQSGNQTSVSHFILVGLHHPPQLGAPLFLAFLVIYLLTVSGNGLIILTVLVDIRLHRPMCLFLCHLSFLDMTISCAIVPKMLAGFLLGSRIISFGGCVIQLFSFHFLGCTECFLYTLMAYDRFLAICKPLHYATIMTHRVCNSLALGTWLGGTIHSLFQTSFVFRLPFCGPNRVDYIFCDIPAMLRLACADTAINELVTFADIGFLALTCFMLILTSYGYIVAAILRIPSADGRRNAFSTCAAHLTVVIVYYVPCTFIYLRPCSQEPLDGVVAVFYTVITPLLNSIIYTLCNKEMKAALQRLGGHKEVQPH
Method in brief: as §1

OR10G7 (Homo sapiens) = biological target: T5, OR10G7 (Homo sapiens) (UniProt Q8NGN6)
T5 sequence (whole entry): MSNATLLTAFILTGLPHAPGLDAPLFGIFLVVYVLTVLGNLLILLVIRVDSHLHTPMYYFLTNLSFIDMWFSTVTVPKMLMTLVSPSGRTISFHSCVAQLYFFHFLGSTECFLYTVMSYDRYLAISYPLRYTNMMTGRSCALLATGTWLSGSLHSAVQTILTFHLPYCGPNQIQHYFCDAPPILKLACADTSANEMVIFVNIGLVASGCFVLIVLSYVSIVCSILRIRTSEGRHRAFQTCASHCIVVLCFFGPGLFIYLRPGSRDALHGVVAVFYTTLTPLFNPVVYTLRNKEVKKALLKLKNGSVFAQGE
Method in brief: as §1

OR10G8 (Homo sapiens) = biological target: T6, OR10G8 (Homo sapiens) (UniProt Q8NGN5)
T6 sequence (whole entry): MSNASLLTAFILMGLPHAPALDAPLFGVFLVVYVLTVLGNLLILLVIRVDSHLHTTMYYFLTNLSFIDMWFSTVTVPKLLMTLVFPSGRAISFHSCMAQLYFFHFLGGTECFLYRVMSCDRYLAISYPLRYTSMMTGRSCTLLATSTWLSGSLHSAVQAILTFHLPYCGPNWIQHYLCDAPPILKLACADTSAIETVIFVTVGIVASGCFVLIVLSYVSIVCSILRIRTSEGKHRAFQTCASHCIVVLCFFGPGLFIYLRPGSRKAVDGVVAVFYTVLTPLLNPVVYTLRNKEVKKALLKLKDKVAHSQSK
Method in brief: as §1

OR10G9 (Homo sapiens) = biological target: T7, OR10G9 (Homo sapiens) (UniProt Q8NGN4)
T7 sequence (whole entry): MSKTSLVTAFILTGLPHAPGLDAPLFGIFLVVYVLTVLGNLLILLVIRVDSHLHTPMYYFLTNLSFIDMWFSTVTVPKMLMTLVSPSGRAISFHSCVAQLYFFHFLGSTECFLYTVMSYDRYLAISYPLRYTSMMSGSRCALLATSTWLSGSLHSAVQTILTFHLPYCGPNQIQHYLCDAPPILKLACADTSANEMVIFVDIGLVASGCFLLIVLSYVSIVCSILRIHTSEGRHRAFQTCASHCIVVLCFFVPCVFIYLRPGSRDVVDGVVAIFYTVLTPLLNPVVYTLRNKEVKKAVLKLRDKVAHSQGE
Method in brief: as §1

OR10H1 (Homo sapiens) = biological target: T8, OR10H1 (Homo sapiens) (UniProt Q9Y4A9)
T8 sequence (whole entry): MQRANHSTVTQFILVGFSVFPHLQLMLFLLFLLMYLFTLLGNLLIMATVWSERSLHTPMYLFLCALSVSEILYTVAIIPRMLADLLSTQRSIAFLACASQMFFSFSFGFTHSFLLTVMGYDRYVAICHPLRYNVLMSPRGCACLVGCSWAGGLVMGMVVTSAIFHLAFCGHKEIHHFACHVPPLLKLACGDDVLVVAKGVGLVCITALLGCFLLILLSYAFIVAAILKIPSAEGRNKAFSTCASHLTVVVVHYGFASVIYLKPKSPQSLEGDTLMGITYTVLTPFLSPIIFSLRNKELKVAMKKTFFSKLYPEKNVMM
Method in brief: as §1

OR10H2 (Homo sapiens) = biological target: T9, OR10H2 (Homo sapiens) (UniProt O60403)
T9 sequence (whole entry): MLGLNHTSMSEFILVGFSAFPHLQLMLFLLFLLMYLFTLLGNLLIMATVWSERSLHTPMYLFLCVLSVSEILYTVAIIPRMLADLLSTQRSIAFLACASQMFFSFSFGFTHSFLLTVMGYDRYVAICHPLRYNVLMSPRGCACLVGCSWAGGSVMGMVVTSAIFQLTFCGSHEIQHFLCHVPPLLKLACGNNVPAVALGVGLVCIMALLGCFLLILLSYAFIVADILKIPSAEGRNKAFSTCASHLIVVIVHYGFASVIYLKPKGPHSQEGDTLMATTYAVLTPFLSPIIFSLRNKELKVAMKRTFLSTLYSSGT
Method in brief: as §1

OR10H3 (Homo sapiens) = biological target: T10, OR10H3 (Homo sapiens) (UniProt O60404)
T10 sequence (whole entry): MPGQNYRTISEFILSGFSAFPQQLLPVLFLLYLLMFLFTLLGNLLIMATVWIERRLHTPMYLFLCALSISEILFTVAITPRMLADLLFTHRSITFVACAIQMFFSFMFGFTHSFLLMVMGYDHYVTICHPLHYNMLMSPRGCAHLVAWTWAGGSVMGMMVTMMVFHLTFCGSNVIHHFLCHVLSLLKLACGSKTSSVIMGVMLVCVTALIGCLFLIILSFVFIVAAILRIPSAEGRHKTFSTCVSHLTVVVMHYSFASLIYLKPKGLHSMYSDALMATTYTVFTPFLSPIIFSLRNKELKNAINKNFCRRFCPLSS
Method in brief: as §1

Measured: odorant receptor agonist call;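 note: active if original authors judged signal statistically different from baseline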

CCCCCCC=CCCC=O
inactive: all assays above

From the M2OR odorant receptor database
